From ChEMBL document CHEMBL4002644, “Discovery of GBT440, an Orally Bioavailable R-State Stabilizer of Sickle Cell Hemoglobin” (ACS Med Chem Lett, 2017)
The source made the active and inactive calls. The calls are words filed in the database; no cut-off is given here.

Tests used:
[1] = test system: Hemoglobin HbA (Homo sapiens), P69905+P68871 [E7V]; assay: (§1) Induction of R-state stabilization of Hb betaGlu6Val mutant in sickle disease patient purified HbS/HbA mixture assessed as change from baseline of partial pressure of O2 at which HbS is 50% saturated with O2 at 30 uM preincubated for 45 mins followed by oxygenation for 10 mins and subsequent deoxygenation by hemoximetry relative to control
Procedure, shortened: (§2)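 Oxygen equilibrium curves were run on a Hemox Analyzer using Hb purified from sickle disease blood (an HbA/HbS mixture) at 25 μM. Compound was tested at 30 μM, or at 500 μM where noted. The read-out was the % change from baseline in the pO2 at which HbS is 50% saturated (Δp50).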

[2] = test system: Hemoglobin HbA (Homo sapiens), P69905+P68871 [E7V]; assay: (§3) Induction of R-state stabilization of Hb betaGlu6Val mutant in sickle cell disease transfused human whole blood assessed as change from baseline of partial pressure of O2 at which HbS is 50% saturated with O2 at 1 mM preincubated for 45 mins followed by 20 mins oxygenation/deoxygenation cycle by hemoximetry relative to control
Procedure, shortened: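 Whole blood from transfused SCD subjects, at 20% hematocrit (Hb 1 mM), was run with compound at 1 mM. Oxygen equilibrium curves were measured by hemoximetry. The value is the % change from baseline in the pO2 giving 50% O2 saturation (Δp50).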

Homo sapiens = organism: Homo sapiens; assay: Induction of R-state stabilization of sickle cell Hb betaGlu6Val mutant purified from sickle cell patient assessed as inhibition of KH2PO4-induced polymerization by measuring change from baseline of delay time for onset of polymerization at 75 uM preincubated for 1 hr followed by deoxygenation for …; design: scale not given: the % may be the effect or the level left
Blood = assay: Half life in Sprague-Dawley rat blood at 7.2 to 120 mg/kg, po by LC-MS/MS analysis; type: ADME, organism-based; conditions: in vivo
[3] = Ratio of drug level in Sprague-Dawley rat RBC to plasma at 7.2 to 120 mg/kg, po by LC-MS/MS analysis; type: ADME, organism-based; conditions: red blood cells (RBC) / plasma
Rattus norvegicus = assay: Dose normalized AUC (0 to infinity) in Sprague-Dawley rat at 7.2 to 120 mg/kg, po by LC-MS/MS analysis; type: ADME, organism-based; conditions: in vivo
Procedure, shortened: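 Rat oral PK: AUC(0–∞) divided by the oral dose, expressed as (ng·h/mL)/(mg/kg).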

[4] = test system: Hemoglobin HbA (Homo sapiens), P69905+P68871 [E7V]; assay: as §3, with “sickle” for “sickle cell”, “patient purified HbS/HbA mixture” for “transfused human whole blood”, “5” for “1”
[5] = Oral bioavailability in Sprague-Dawley rat at 7.2 to 120 mg/kg by LC-MS/MS analysis; type: ADME, organism-based; conditions: in vivo
[6] = Oral bioavailability in dog; type: ADME, organism-based, Canis lupus familiaris; conditions: in vivo
[7] = Oral bioavailability in monkey; type: ADME, organism-based, Macaca mulatta; conditions: rhesus monkey, in vivo
[8] = Half life in Sprague-Dawley rat plasma at 7.2 to 120 mg/kg, po by LC-MS/MS analysis; type: ADME, organism-based
[9] = Half life in dog blood; type: ADME, tissue-based, Canis lupus familiaris
[10] = Half life in dog plasma; type: ADME, cell-free, Canis lupus familiaris
[11] = Half life in monkey blood; type: ADME, tissue-based, Macaca mulatta; conditions: rhesus monkey
[12] = Half life in monkey plasma; type: ADME, cell-free, Macaca mulatta; conditions: rhesus monkey
Cytochrome P450 1A2 = target: T1, Cytochrome P450 1A2 (Homo sapiens, UniProt P05177); assay: Inhibition of CYP1A2 in human liver microsomes using phenacetin as substrate after 5 to 15 mins; type: ADME
T1 sequence (P05177 whole entry): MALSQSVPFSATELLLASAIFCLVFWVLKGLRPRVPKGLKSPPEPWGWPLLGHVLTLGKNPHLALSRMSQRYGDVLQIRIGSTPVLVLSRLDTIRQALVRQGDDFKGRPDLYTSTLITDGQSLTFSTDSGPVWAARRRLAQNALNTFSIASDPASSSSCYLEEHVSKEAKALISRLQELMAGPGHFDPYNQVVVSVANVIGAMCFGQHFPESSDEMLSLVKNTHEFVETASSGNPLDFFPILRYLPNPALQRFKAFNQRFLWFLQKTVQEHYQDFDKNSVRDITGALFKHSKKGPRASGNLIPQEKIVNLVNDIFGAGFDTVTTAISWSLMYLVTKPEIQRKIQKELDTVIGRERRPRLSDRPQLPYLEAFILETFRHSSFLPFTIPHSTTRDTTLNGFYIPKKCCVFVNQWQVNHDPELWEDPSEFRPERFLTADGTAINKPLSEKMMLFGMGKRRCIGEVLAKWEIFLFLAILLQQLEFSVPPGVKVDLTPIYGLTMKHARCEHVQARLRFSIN
Procedure, shortened: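 Pooled human liver microsomes incubated with phenacetin as the CYP1A2-specific probe substrate across a range of test-compound concentrations. IC50 derived from inhibition of probe metabolism.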

Cytochrome P450 2C8 = target: T2, Cytochrome P450 2C8 (Homo sapiens, UniProt P10632); assay: Inhibition of CYP2C8 in human liver microsomes using paclitaxel as substrate after 5 to 15 mins; type: ADME
T2 sequence (P10632 whole entry): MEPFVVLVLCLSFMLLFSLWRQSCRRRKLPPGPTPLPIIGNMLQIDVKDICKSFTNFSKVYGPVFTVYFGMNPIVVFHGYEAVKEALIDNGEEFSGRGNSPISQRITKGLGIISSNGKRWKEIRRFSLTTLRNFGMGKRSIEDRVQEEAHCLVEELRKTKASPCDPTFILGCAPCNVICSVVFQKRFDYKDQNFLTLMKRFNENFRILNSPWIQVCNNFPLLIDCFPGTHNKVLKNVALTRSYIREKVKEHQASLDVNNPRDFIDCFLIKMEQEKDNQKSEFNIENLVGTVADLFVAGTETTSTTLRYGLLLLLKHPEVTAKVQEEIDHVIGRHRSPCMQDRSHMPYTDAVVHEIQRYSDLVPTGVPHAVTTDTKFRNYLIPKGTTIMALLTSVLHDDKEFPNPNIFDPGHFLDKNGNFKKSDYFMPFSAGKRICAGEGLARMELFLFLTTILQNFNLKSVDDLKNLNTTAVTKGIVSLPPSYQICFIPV

Cytochrome P450 2C9 = Cytochrome P450 2C9 (Homo sapiens, UniProt P11712); assay: Inhibition of CYP2C9 in human liver microsomes using tolbutamide as substrate after 5 to 15 mins
Cytochrome P450 2C9, sequence (P11712 whole entry): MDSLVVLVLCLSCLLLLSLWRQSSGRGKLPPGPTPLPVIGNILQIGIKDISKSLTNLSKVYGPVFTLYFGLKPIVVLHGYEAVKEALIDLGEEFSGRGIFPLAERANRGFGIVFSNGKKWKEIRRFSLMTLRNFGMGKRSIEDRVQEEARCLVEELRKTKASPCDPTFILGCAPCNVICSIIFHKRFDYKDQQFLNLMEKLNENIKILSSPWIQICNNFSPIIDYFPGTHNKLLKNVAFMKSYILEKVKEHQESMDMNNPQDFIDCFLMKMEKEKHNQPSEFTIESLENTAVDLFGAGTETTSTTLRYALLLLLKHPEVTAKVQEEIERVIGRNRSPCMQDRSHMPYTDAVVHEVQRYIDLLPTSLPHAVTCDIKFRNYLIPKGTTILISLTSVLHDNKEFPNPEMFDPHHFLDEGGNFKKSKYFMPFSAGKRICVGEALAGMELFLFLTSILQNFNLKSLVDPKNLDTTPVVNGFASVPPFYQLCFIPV

Cytochrome P450 2C19 [13] = target: T3, Cytochrome P450 2C19 (Homo sapiens, UniProt P33261); assay: Inhibition of CYP2C19 in human liver microsomes using S-Mephentoin as substrate after 5 to 15 mins; type: ADME
T3 sequence (P33261 whole entry): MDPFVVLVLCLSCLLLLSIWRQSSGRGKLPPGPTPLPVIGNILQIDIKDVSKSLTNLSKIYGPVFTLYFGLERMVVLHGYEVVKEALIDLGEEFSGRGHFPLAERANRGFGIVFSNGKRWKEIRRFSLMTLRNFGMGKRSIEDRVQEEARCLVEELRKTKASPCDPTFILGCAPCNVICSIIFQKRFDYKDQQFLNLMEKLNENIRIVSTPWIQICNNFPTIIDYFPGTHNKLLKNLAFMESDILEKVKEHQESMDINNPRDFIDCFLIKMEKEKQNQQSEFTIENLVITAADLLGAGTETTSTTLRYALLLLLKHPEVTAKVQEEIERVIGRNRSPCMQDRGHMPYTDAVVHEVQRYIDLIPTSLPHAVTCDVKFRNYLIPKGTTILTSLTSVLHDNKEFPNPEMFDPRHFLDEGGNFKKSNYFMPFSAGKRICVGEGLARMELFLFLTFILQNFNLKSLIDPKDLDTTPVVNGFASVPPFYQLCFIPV
Procedure, shortened: (§4)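 Pooled human liver microsomes were incubated with isozyme-specific probe substrates: S-mephenytoin for CYP2C19 and bufuralol for CYP2D6.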

Cytochrome P450 2D6 = Cytochrome P450 2D6 (Homo sapiens, UniProt P10635); assay: Inhibition of CYP2D6 in human liver microsomes using bufuralol as substrate after 5 to 15 mins; type: ADME; procedure, shortened: as §4
Cytochrome P450 2D6, sequence (P10635 whole entry): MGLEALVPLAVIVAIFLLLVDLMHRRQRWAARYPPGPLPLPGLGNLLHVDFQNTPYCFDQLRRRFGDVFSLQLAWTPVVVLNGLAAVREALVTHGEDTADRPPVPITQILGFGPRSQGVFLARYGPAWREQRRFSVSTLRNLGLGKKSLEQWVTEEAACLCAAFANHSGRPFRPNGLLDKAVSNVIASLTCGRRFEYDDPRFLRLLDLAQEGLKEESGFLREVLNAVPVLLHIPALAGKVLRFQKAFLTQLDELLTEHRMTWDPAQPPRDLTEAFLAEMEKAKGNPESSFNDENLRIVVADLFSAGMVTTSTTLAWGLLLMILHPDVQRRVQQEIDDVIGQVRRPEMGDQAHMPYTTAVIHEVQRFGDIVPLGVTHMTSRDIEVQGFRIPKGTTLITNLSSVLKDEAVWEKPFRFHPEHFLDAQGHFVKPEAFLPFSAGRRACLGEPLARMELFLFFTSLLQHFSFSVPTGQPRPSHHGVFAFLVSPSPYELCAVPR

Cytochrome P450 3A4 [14] = target: T4, Cytochrome P450 3A4 (Homo sapiens, UniProt P08684); assay: Inhibition of CYP3A4 using in human liver microsomes using midazolam as substrate after 5 to 15 mins; type: ADME
T4 sequence (P08684 whole entry): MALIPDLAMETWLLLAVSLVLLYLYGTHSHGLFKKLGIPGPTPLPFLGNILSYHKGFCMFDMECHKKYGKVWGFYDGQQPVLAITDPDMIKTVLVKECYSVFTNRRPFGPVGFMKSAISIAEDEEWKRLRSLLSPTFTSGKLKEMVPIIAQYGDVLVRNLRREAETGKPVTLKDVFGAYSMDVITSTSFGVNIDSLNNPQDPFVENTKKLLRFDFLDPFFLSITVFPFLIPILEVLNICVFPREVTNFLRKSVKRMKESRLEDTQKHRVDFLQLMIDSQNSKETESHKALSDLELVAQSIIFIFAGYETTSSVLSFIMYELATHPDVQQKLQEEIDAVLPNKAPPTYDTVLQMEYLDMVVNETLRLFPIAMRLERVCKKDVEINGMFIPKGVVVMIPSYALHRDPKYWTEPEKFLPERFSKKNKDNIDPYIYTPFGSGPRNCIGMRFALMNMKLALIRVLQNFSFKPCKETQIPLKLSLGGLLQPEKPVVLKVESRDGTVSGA
Procedure, shortened: (§5)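 CYP3A4 inhibition was measured in pooled human liver microsomes using an isozyme-specific probe substrate: midazolam for line 1 and testosterone for line 2.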

Cytochrome P450 3A4 [15] = target: T4, Cytochrome P450 3A4; assay: Inhibition of CYP3A4 using in human liver microsomes using testosterone as substrate after 5 to 15 mins; type: ADME; procedure, shortened: as §5
[16] = test system: Hemoglobin HbA (Homo sapiens), P69905+P68871 [E7V]; assay: as §1, with “500” for “30”; procedure, shortened: as §2
Cytochrome P450 2C19 [17] = target: T3, Cytochrome P450 2C19; assay: Time dependent inhibition of CYP2C19 in human liver microsomes using S-Mephentoin as substrate; type: ADME
Cytochrome P450 3A4 [18] = target: T4, Cytochrome P450 3A4; assay: Time dependent inhibition of CYP3A4 using in human liver microsomes using midazolam as substrate; type: ADME
Cytochrome P450 3A4 [19] = target: T4, Cytochrome P450 3A4; assay: Time dependent inhibition of CYP3A4 using in human liver microsomes using testosterone as substrate; type: ADME

| SMILES | Activity [1] | Activity [2] | Activity (Homo sapiens) | t1/2 (Blood) | AUC/dose (Rattus norvegicus) | further results |
| --- | --- | --- | --- | --- | --- | --- |
| COc1cc(C=O)c(OCc2cccnc2-c2ccnn2C(C)C)cn1 | 66.2% | 66.9% | 115% | 2.7 h | 20.6 ng·h/mL/mg/kg | Kp [3]: 38 |
| COc1cc(C=O)c(OCc2cccnc2-c2ccnn2CCO)cn1 | 32.7% | 64.7% | 105% |  |  |  |
| COc1cncc(OCc2cccnc2-c2ccnn2C(C)C)c1C=O | 54.5% | 55% | 131% | 2.5 h | 36.4 ng·h/mL/mg/kg |  |
| COc1cc(C=O)c(OCc2cc(-c3cn[nH]c3)cn3ccnc23)cn1 | 28.2% |  |  |  |  |  |
| COc1cc(C=O)c(OCc2nccc3ccccc23)cn1 | 40.2% |  |  |  |  |  |
| CC(C)n1nccc1-c1ncccc1COc1cncc(O)c1C=O | 70.5% | 72.5% | 167% | 8.1 h | 10887 ng·h/mL/mg/kg |  |
| CC(C)n1nccc1-c1ncccc1COc1cccnc1C=O | 53.3% | 56.4% | 70.3% | 0.7 h | 34.2 ng·h/mL/mg/kg |  |
| COc1cc(C=O)c(OCc2cccc3ocnc23)cn1 | 37% |  |  |  |  |  |
| CC(C)n1nccc1-c1ncccc1COc1ccccc1C=O |  | 80.6% | 136% | 2.1 h | 1059 ng·h/mL/mg/kg |  |
| COc1cc(C=O)c(OCc2ccc3ccncc3c2)cn1 | 13.7% |  |  |  |  |  |
| COc1cc(C=O)c(OCc2cccc3ncccc23)cn1 | 36% |  |  |  |  |  |
| COCCOc1cc(C=O)c(OCc2cccnc2-c2ccnn2C(C)C)cn1 | 55.9% | 68.9% | 77.8% | 1.5 h | 1950 ng·h/mL/mg/kg |  |
| CC(C)n1nccc1-c1ncccc1COc1cnc(O)cc1C=O | 59.6% | 62.5% | 128% |  |  |  |
| COc1cc(C=O)c(OCc2cc(-c3nn[nH]n3)cn3ccnc23)cn1 | 21.1% |  |  |  |  |  |
| CC(C)n1nccc1-c1ncccc1COc1cnc(OC(F)F)cc1C=O | 43.1% | 49.7% | 73.1% |  |  |  |
| O=Cc1ccc(CO)o1 |  |  |  |  |  | Activity [4]: Active |
| COc1cc(C=O)c(OCc2ccnc3cccnc23)cn1 | 23.1% |  |  |  |  |  |
| COc1cc(C=O)c(OCc2cc(Br)cn3ccnc23)cn1 | 11.7% |  |  |  |  |  |
| COc1cc(C=O)c(OCc2cccnc2-c2ccn[nH]2)cn1 | 40.2% | 19.2% |  |  |  |  |
| COc1cc(C=O)c(OCc2cncc(-c3ccn[nH]3)c2)cn1 | 9% |  |  |  |  |  |
| CC(C)n1nccc1-c1ncccc1COc1cccc(O)c1C=O [VOXELOTOR] | 72.1% | 79.8% | 206% | 19.1 h | 326806 ng·h/mL/mg/kg | bioavailability [5]: 60%; bioavailability [6]: 37%; bioavailability [7]: 36%; half-life [8]: 20 h; half-life [9]: 20 h; half-life [10]: 20 h; half-life [11]: 20 h; half-life [12]: 20 h; Kp [3]: 150; IC50 (Cytochrome P450 1A2): 58.6 µM; IC50 (Cytochrome P450 2C8): 7.9 µM; IC50 (Cytochrome P450 2C9): 8.5 µM; IC50 (Cytochrome P450 2C19 [13]): 20 µM; IC50 (Cytochrome P450 2D6): 148 µM; IC50 (Cytochrome P450 3A4 [14]): 81.9 µM; IC50 (Cytochrome P450 3A4 [15]): 12.5 µM; Activity [16]: 2.6%; TDI (Cytochrome P450 2C19 [17]): Not Active; TDI (Cytochrome P450 3A4 [18]): Not Active; TDI (Cytochrome P450 3A4 [19]): Not Active |
| COc1cc(C=O)c(OCc2cccc3c2cnn3C)cn1 | 32.7% |  |  |  |  |  |
